Assay results published in ChEMBL document CHEMBL1136923, “Highly potent, orally available anti-inflammatory broad-spectrum chemokine inhibitors” (J Med Chem, 2009).

How the values were obtained:
Mus musculus [1] = assay: Antiinflammatory activity in sc dosed mouse assessed as inhibition of LPS-induced TNFalpha upregulation measured 2 hrs after LPS challenge; assay type: functional
[2] = Clearance in Sprague-Dawley rat at 1 mg/kg, iv administered as single dose; assay type: ADME, organism-based; parameters: dose 1 mg/kg, route intravenous; settings: in vivo
Summary of the method: (§1)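 Male Sprague-Dawley rats, three per compound, receive a single intravenous dose in 5% DMSO in 0.9% saline. Food and water are given ad libitum. Plasma is taken at 5, 15, 30, 60, 120, 180, 240 and 480 min. Drug is measured by LC/MS/MS after extraction with 0.1% formic acid in acetonitrile. The curve is back-extrapolated to time zero assuming an initial volume of 0.26 L/kg.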

Mus musculus [3] = assay: Antiinflammatory activity in mouse assessed as inhibition of LPS-induced TNFalpha upregulation at 0.0025 mg, po measured 2 hrs after LPS challenge; assay type: functional
Summary of the method: (§2)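 Murine sublethal endotoxemia: LPS given intraperitoneally, with serum TNF-α measured 2 h after the LPS injection as the end point. Compound was given subcutaneously or orally. Vehicle was 0.6% DMSO and 1% carboxymethylcellulose (final concentrations) in sterile water. Effect is reported as % relative to control.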

[4] = molecular target: C-C chemokine receptor type 2 (Homo sapiens) (UniProt P41597); assay: Antagonist activity at CCR2 in human THP1 cells assessed as inhibition of CCL2-induced chemotaxis at 10 nM after 2 hrs by microtiter format trans-well migration assay; assay type: functional, cell-based; settings: THP-1
C-C chemokine receptor type 2 (Homo sapiens), sequence (P41597 whole entry, looked up): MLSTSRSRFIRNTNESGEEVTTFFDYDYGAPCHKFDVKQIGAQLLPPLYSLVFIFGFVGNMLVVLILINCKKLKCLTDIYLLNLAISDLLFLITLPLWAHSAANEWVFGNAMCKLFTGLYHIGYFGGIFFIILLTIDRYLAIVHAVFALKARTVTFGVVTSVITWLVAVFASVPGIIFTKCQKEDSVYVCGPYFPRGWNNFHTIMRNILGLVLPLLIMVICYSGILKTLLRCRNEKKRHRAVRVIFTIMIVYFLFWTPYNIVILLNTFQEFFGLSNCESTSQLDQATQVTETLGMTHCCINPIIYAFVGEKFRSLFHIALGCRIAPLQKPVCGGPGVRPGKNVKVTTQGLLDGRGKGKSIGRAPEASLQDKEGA
Summary of the method: (§3)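 Microtiter trans-well migration assay in Gey's balanced salt solution with 1 mg/mL endotoxin-free BSA, no fetal calf serum. Migration ran 2 h at 37 °C. Compounds dissolved in DMSO and added to both top and bottom compartments, final DMSO 1%.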

[5] = molecular target: C-C chemokine receptor type 5 (Homo sapiens) (UniProt P51681); assay: Antagonist activity at CCR5 in human THP1 cells assessed as inhibition of CCL5-induced chemotaxis at 0.01 nM after 2 hrs by microtiter format trans-well migration assay; assay type: functional, cell-based; settings: THP-1; summary of the method: as §3
C-C chemokine receptor type 5 (Homo sapiens), sequence (P51681 whole entry, looked up): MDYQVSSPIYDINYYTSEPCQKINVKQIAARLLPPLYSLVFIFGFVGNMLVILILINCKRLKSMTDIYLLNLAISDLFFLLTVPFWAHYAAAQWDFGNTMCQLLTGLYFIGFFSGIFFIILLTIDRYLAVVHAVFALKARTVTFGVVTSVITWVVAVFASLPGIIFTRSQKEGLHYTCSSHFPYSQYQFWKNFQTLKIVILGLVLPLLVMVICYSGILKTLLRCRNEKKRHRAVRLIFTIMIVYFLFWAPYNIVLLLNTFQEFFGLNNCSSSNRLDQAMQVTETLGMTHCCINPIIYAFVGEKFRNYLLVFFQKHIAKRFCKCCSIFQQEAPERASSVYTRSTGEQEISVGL

[6] = Antagonist activity at Interleukin-8 receptor in human PMNC assessed as inhibition of CXCL8-induced chemotaxis at 1000 nM after 2 hrs by microtiter format trans-well migration assay; assay type: functional; summary of the method: as §3
[7] = molecular target: C-X-C chemokine receptor type 4 (Homo sapiens) (UniProt P61073); assay: Antagonist activity at CXCR4 in human THP1 cells assessed as inhibition of CXCL12-induced chemotaxis after 2 hrs by microtiter format trans-well migration assay; assay type: functional, cell-based; settings: THP-1; summary of the method: as §3
C-X-C chemokine receptor type 4 (Homo sapiens), sequence (P61073 whole entry): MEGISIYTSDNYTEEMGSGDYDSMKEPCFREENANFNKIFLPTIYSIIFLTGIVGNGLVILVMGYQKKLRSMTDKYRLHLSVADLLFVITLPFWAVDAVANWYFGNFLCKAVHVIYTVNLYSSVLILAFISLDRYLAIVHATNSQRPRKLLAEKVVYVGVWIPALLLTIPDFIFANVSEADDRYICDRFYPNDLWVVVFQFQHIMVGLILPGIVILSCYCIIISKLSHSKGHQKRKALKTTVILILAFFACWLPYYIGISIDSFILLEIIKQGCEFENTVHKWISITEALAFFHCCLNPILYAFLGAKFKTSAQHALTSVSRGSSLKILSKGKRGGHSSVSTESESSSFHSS

[8] = molecular target: T1, C5a anaphylatoxin chemotactic receptor 1 (Homo sapiens) (UniProt P21730); assay: Antagonist activity at C5a receptor in human PMNC assessed as inhibition of C5a-induced chemotaxis at 1000 nM after 2 hrs by microtiter format trans-well migration assay; assay type: functional; summary of the method: as §3
T1 sequence (whole entry): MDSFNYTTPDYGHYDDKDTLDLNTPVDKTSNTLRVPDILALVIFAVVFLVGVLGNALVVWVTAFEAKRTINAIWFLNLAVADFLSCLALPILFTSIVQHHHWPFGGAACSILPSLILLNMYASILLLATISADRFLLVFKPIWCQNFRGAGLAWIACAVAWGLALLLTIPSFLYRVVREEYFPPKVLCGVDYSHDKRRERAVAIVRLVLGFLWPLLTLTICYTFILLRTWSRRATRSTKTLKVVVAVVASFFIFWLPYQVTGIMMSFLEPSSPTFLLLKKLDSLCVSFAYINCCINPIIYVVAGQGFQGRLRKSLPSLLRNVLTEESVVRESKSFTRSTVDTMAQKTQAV

Mus musculus [9] = assay: Antiinflammatory activity in mouse assessed as inhibition of LPS-induced TNFalpha upregulation at 0.0075 mg, sc measured 2 hrs after LPS challenge; assay type: functional; summary of the method: as §2
[10] = molecular target: C-C chemokine receptor type 5 (Homo sapiens) (UniProt P51681); assay: Antagonist activity at CCR5 in human THP1 cells assessed as inhibition of CCL5-induced chemotaxis at 1 nM after 2 hrs by microtiter format trans-well migration assay; assay type: functional, cell-based; settings: THP-1; summary of the method: as §3
[11] = molecular target: C-C chemokine receptor type 5 (Homo sapiens) (UniProt P51681); assay: Antagonist activity at CCR5 in human THP1 cells assessed as inhibition of CCL5-induced chemotaxis at 10 nM after 2 hrs by microtiter format trans-well migration assay; assay type: functional, cell-based; settings: THP-1; summary of the method: as §3
[12] = Volume of distribution at steady state in Sprague-Dawley rat at 1 mg/kg, iv administered as single dose; assay type: ADME, organism-based; parameters: dose 1 mg/kg, route intravenous; settings: in vivo, read-out: Vdss; summary of the method: as §1

clearance [2]: 40 mL/min/kg | inhibition [4]: 96% | inhibition [5]: 8.5% | ED50 [7]: 1 nM | inhibition [10]: 56% | inhibition [11]: 102% | Vd [12]: 2 L/kg
Structure (SMILES): CCCCCCCCCCC(C)(C)C(=O)N[C@H]1CCCCNC1=O
ED50 (Mus musculus [1]): 0.15 µg/kg | inhibition (INH) (Mus musculus [3]): 0% | inhibition at 1 µM [6]: 122% | inhibition [8]: 26% | inhibition (INH) (Mus musculus [9]): 63%
